# In publication PMC4489320 (Clinical Pharmacology in Drug Development, 2014):
# Legend:
# healthy adults [1] = assay: Thorough QT/QTc crossover study, Holter ECG recordings; type: in vivo, human
# Procedure, shortened: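 Three-period crossover in healthy adults (QTcF >450 ms excluded), with 14-day washouts and six Williams-square sequences. Dosing was placebo, a 0.1 mg/kg IV bolus over 30 s, or oral moxifloxacin 400 mg at Hour 1. ECGs came from 24-h Holter recordings read blind, with baseline the mean of −1, −0.5 and −0.25 h values. QTcI/QTcF/QTcB time-matched ddQTc was analysed by linear mixed-effect models with one-sided 95% CI.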
# [2] = in vitro and in vivo studies; ref data on file; cited from earlier work
# healthy adults [3] = assay: Treatment-emergent adverse events; type: in vivo, human; conditions: 0.1 mg/kg IV single dose
Compound,"number of subjects with QTcF intervals >450 but ≤480 milliseconds (healthy adults [1]; healthy subjects, single dose)","percentage of subjects with QTcF intervals >450 but ≤480 milliseconds (healthy adults [1]; healthy subjects, single dose) [%]","peak mean difference in dQTcI and dQTcF vs placebo (healthy adults [1]; moxifloxacin 400 mg oral, 2 hours after administration (Hours 3 and 4))","lower bound of ddQTcF vs placebo at prespecified timepoints (healthy adults [1]; moxifloxacin 400 mg oral, Hours 2, 3, 4 and 5)","lower bound of the one-sided 95% CI of ddQTcF vs placebo (healthy adults [1]; moxifloxacin 400 mg oral, Hours 3 to 10 (2–9 hours after moxifloxacin dosing)) [milliseconds]",metabolism [2],"effects on heart rate, PR interval, or QRS interval (healthy adults [1]; healthy subjects, 0.1 mg/kg IV single dose)","subjects with >30 milliseconds increase in QTcF (healthy adults [1]; healthy subjects, single dose)","slope of linear relationship between ddQTcF and plasma concentration (healthy adults [1]; linear mixed-effects model, P = 0.126, 90% CI (<−0.0005, 0.002), not statistically significant)",subjects with cardiac disorder TEAE (healthy adults [3]),severity of TEAEs (healthy adults [3]; healthy subjects)
COc1c(N2C[C@@H]3CCCN[C@@H]3C2)c(F)cc2c(=O)c(C(=O)O)cn(C3CC3)c12 [moxifloxacin],five,8.3,around 12 milliseconds,above 5 milliseconds,> 5,,,,,,
peginesatide,0 subjects,,,,,negligible metabolism,no peginesatide-related effects,no subject,0.001,No subject,mild or moderate
